Activity calls are given as the source filed them. The rule behind the calls is not given here.
Tests used:
[1] = target: Neuronal acetylcholine receptor; alpha9/alpha10 (Homo sapiens, UniProt Q9GZZ6+Q9UGM1); experiment: Inhibition of human alpha9alpha10 nAChR expressed in xenopus oocytes assessed as inhibition of Ach- induced response at -70 mV holding potential and measured for 1 to 5 days in presence of Ach stimulation by voltage-clamp based electrophysiological method; assay type: cell-based, Oocyte
Chain of Neuronal acetylcholine receptor; alpha9/alpha10 (Q9UGM1 whole entry): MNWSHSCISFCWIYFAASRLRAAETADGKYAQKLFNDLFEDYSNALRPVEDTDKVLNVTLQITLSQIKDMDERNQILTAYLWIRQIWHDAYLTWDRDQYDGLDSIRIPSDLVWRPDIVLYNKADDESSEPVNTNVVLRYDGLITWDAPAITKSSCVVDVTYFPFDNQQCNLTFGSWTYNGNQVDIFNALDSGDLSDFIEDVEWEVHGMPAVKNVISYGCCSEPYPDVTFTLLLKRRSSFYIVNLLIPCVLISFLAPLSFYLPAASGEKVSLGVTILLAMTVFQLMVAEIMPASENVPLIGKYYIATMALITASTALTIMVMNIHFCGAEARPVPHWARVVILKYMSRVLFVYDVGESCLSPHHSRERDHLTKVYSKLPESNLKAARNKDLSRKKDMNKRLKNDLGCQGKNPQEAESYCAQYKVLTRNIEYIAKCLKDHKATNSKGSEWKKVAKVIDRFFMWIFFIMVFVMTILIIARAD
Chain of Neuronal acetylcholine receptor; alpha9/alpha10 (Q9GZZ6 whole entry): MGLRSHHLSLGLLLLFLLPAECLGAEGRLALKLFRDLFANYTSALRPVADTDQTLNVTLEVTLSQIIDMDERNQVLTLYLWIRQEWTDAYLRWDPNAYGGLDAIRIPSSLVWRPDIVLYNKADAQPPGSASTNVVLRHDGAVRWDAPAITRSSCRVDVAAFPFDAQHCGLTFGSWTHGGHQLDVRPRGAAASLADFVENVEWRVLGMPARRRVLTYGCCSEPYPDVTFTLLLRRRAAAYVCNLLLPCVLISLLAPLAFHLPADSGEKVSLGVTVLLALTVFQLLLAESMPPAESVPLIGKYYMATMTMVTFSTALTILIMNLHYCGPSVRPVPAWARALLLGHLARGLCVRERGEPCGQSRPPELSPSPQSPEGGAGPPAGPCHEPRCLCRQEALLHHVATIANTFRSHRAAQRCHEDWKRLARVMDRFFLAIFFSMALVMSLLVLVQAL
Procedure, shortened: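 Two-electrode voltage clamp on Xenopus oocytes expressing human α9α10, recorded 1–5 d after injection. Held at −70 mV at room temperature in Ca²⁺-containing ND-96. A 1 s pulse of 100 µM ACh was given every 60 s and peptide was flowed on. IC50 with 95% CI from 3–5 separate oocytes.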

[2] = target: Neuronal acetylcholine receptor; alpha4/beta4 (Homo sapiens, UniProt P30926+P43681); experiment: Inhibition of human alpha4beta4 nAChR expressed in xenopus oocytes assessed as inhibition of Ach- induced response at -70 mV holding potential and measured for 1 to 5 days in presence of Ach stimulation by voltage-clamp based electrophysiological method; assay type: cell-based, Oocyte
Procedure, shortened: (§1)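 Xenopus oocytes expressing cloned rat or human nAChR subtypes, recorded 1–5 d after injection. Held at −70 mV at room temperature and pulsed with ACh for 1 s every 60 s while peptide was flowed on. Where noted, Ba²⁺ replaced Ca²⁺ to limit current run-up after block. Values from 3–5 separate oocytes.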

[3] = target: Neuronal acetylcholine receptor; alpha2/beta4 (Homo sapiens, UniProt P30926+Q15822); experiment: Inhibition of human alpha2beta4 nAChR expressed in xenopus oocytes assessed as inhibition of Ach- induced response at -70 mV holding potential and measured for 1 to 5 days in presence of Ach stimulation by voltage-clamp based electrophysiological method; assay type: cell-based, Oocyte; procedure, shortened: as §1
[4] = target: Nicotinic acetylcholine receptor alpha6/alpha3/beta4 (Rattus norvegicus, UniProt P04757+P12392+P43143); experiment: Inhibition of rat alpha6/alpha3beta4 nAChR expressed in xenopus oocytes assessed as inhibition of Ach- induced response at -70 mV holding potential and measured for 1 to 5 days in presence of Ach stimulation by voltage-clamp based electrophysiological method; assay type: cell-based, Oocyte; procedure, shortened: as §1
[5] = Inhibition of human alpha1beta1deltaepsilon nAChR expressed in xenopus oocytes assessed as inhibition of Ach- induced response at -70 mV holding potential and measured for 1 to 5 days in presence of Ach stimulation by voltage-clamp based electrophysiological method; assay type: cell-based; details: Oocyte; procedure, shortened: as §1
[6] = Inhibition of human alpha6/alpha3beta2beta3 nAChR expressed in xenopus oocytes assessed as inhibition of Ach- induced response at -70 mV holding potential and measured for 1 to 5 days in presence of Ach stimulation by voltage-clamp based electrophysiological method; assay type: cell-based; details: Oocyte; procedure, shortened: as §1
[7] = tested on: Mus musculus; experiment: Analgesic activity against oxaliplatin-induced peripheral neuropathic pain mouse model assessed as reversal of oxaliplatin-induced cold allodynia by measuring withdrawal latency at 4 to 40 microg/kg, sc for 22 days (5 days per week) and measured after 24 hrs post-injection by cold-plate test chamber analysis; assay type: functional, organism-based; details: dose 4-40 µg/kg, time 22.0 day
Procedure, shortened: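 Mice, 8 per group. Oxaliplatin 3.5 mg/kg i.p. and peptide 4 or 40 µg/kg s.c., both in sterile 0.9% NaCl, given daily Wed–Fri and Mon–Tue through day 22; controls received saline. Cold allodynia tested on days 8, 15 and 22, 24 h after the last injection. Cold plate: 2–5 min acclimation at 23 °C, then cooled 10 °C/min until both forepaws lifted with shaking or licking. Mean ± SEM versus vehicle.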

[8] = target: Nicotinic acetylcholine receptor alpha9/alpha10 (Rattus norvegicus, UniProt P43144+Q9JLB5); assay type: cell-based, Oocyte
[9] = target: Neuronal acetylcholine receptor; alpha2/beta2 (Homo sapiens, UniProt P17787+Q15822); experiment: Inhibition of human alpha2beta2 nAChR expressed in xenopus oocytes assessed as inhibition of Ach- induced response at -70 mV holding potential and measured for 1 to 5 days in presence of Ach stimulation by voltage-clamp based electrophysiological method; assay type: cell-based, Oocyte; procedure, shortened: as §1
[10] = target: Neuronal acetylcholine receptor; alpha3/beta2 (Homo sapiens, UniProt P17787+P32297); experiment: Inhibition of human alpha3beta2 nAChR expressed in xenopus oocytes assessed as inhibition of Ach- induced response at -70 mV holding potential and measured for 1 to 5 days in presence of Ach stimulation by voltage-clamp based electrophysiological method; assay type: cell-based, Oocyte; procedure, shortened: as §1
[11] = target: Neuronal acetylcholine receptor; alpha4/beta2 (Rattus norvegicus, UniProt P09483+P12390); experiment: Inhibition of rat alpha4beta2 nAChR expressed in xenopus oocytes assessed as inhibition of Ach- induced response at -70 mV holding potential and measured for 1 to 5 days in presence of Ach stimulation by voltage-clamp based electrophysiological method; assay type: cell-based, Oocyte; procedure, shortened: as §1
[12] = target: Nicotinic acetylcholine receptor alpha6/alpha3/beta4 (Homo sapiens, UniProt P30926+P32297+Q15825); experiment: Inhibition of human alpha6/alpha3beta4 nAChR expressed in xenopus oocytes assessed as inhibition of Ach- induced response at -70 mV holding potential and measured for 1 to 5 days in presence of Ach stimulation by voltage-clamp based electrophysiological method; assay type: cell-based, Oocyte; procedure, shortened: as §1
[13] = target: Neuronal acetylcholine receptor; alpha2/beta4 (Rattus norvegicus, UniProt P12389+P12392); experiment: Inhibition of rat alpha2beta4 nAChR expressed in xenopus oocytes assessed as inhibition of Ach- induced response at -70 mV holding potential and measured for 1 to 5 days in presence of Ach stimulation by voltage-clamp based electrophysiological method; assay type: cell-based, Oocyte; procedure, shortened: as §1
[14] = target: Neuronal acetylcholine receptor; alpha4/beta2 (Homo sapiens, UniProt P17787+P43681); experiment: Inhibition of human alpha4beta2 nAChR expressed in xenopus oocytes assessed as inhibition of Ach- induced response at -70 mV holding potential and measured for 1 to 5 days in presence of Ach stimulation by voltage-clamp based electrophysiological method; assay type: cell-based, Oocyte; procedure, shortened: as §1
[15] = target: Neuronal acetylcholine receptor subunit alpha-7 (Rattus norvegicus, UniProt Q05941); experiment: Inhibition of rat alpha7 nAChR expressed in xenopus oocytes assessed as inhibition of Ach- induced response at -70 mV holding potential and measured for 1 to 5 days in presence of Ach stimulation by voltage-clamp based electrophysiological method; assay type: cell-based, Oocyte; procedure, shortened: as §1
[16] = target: Neuronal acetylcholine receptor subunit alpha-7 (Homo sapiens, UniProt P36544); experiment: Inhibition of human alpha7 nAChR expressed in xenopus oocytes assessed as inhibition of Ach- induced response at -70 mV holding potential and measured for 1 to 5 days in presence of Ach stimulation by voltage-clamp based electrophysiological method; assay type: cell-based, Oocyte; procedure, shortened: as §1
[17] = target: Neuronal acetylcholine receptor; alpha3/beta4 (Homo sapiens, UniProt P30926+P32297); experiment: Inhibition of human alpha3beta4 nAChR expressed in xenopus oocytes assessed as inhibition of Ach- induced response at -70 mV holding potential and measured for 1 to 5 days in presence of Ach stimulation by voltage-clamp based electrophysiological method; assay type: cell-based, Oocyte; procedure, shortened: as §1
[18] = target: Nicotinic acetylcholine receptor alpha6/alpha3/beta2/beta3 (Rattus norvegicus, UniProt P04757+P12390+P12391+P43143); experiment: Inhibition of rat alpha6/alpha3beta2beta3 nAChR expressed in xenopus oocytes assessed as inhibition of Ach- induced response at -70 mV holding potential and measured for 1 to 5 days in presence of Ach stimulation by voltage-clamp based electrophysiological method; assay type: cell-based, Oocyte; procedure, shortened: as §1
Chain of Nicotinic acetylcholine receptor alpha6/alpha3/beta2/beta3 (P04757 whole entry): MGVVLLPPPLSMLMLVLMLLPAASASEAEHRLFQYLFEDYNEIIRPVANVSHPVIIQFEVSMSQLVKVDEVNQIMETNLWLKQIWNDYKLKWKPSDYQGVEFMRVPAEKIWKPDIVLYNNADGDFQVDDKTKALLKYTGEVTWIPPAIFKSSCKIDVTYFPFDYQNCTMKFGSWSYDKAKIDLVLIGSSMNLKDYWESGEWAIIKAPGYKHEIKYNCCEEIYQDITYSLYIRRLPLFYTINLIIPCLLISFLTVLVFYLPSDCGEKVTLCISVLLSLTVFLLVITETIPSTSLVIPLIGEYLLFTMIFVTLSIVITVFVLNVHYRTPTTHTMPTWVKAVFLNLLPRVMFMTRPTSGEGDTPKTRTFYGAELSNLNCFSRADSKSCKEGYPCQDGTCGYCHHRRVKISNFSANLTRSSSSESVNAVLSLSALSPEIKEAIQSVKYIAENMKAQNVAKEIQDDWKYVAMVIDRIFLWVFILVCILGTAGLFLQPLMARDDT
Chain of Nicotinic acetylcholine receptor alpha6/alpha3/beta2/beta3 (P12390 whole entry): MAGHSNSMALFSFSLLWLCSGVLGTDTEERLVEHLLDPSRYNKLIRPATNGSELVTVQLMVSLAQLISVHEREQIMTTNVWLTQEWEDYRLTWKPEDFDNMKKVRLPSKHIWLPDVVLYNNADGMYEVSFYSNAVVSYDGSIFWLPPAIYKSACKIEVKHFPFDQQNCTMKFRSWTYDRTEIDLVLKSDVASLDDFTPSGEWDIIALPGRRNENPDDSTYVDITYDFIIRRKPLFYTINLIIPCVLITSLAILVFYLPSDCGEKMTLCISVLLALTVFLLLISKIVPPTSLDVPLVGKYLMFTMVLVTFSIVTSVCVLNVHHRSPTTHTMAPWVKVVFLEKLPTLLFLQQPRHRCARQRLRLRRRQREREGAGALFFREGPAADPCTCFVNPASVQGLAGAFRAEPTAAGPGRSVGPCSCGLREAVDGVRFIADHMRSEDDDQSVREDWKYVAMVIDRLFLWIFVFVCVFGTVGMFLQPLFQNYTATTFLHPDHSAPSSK
Chain of Nicotinic acetylcholine receptor alpha6/alpha3/beta2/beta3 (P12391 whole entry): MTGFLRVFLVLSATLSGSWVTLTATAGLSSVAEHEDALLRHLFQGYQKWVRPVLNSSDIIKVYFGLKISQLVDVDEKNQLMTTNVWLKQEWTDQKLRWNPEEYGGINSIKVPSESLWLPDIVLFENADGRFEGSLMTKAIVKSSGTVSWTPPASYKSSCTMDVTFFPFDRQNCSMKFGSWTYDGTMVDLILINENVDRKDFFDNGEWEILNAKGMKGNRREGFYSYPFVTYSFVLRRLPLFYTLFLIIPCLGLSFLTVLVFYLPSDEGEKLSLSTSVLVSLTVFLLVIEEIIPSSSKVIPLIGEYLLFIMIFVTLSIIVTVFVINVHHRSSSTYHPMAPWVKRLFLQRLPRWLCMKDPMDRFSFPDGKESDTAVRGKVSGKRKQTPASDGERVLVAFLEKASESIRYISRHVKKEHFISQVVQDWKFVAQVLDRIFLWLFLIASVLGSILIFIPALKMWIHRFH
Chain of Nicotinic acetylcholine receptor alpha6/alpha3/beta2/beta3 (P43143 whole entry): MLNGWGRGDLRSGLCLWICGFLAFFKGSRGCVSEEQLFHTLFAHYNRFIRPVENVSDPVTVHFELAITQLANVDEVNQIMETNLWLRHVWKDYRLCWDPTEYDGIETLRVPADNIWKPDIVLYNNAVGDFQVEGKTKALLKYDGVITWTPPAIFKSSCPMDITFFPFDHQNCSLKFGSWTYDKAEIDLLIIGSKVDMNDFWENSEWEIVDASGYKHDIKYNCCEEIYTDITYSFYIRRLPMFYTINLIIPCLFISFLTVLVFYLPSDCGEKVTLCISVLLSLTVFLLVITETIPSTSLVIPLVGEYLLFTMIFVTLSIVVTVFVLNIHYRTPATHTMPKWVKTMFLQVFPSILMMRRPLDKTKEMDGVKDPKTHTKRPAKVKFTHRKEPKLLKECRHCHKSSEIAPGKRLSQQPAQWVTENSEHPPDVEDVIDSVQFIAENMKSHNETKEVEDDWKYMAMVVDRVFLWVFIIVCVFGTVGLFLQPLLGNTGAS

[19] = target: Neuronal acetylcholine receptor; alpha4/beta4 (Rattus norvegicus, UniProt P09483+P12392); experiment: Inhibition of rat alpha4beta4 nAChR expressed in xenopus oocytes assessed as inhibition of Ach- induced response at -70 mV holding potential and measured for 1 to 5 days in presence of Ach stimulation by voltage-clamp based electrophysiological method; assay type: cell-based, Oocyte; procedure, shortened: as §1
[20] = target: Neuronal acetylcholine receptor; alpha2/beta2 (Rattus norvegicus, UniProt P12389+P12390); experiment: Inhibition of rat alpha2beta2 nAChR expressed in xenopus oocytes assessed as inhibition of Ach- induced response at -70 mV holding potential and measured for 1 to 5 days in presence of Ach stimulation by voltage-clamp based electrophysiological method; assay type: cell-based, Oocyte; procedure, shortened: as §1
[21] = target: Neuronal acetylcholine receptor; alpha3/beta2 (Rattus norvegicus, UniProt P04757+P12390); experiment: Inhibition of rat alpha3beta2 nAChR expressed in xenopus oocytes assessed as inhibition of Ach- induced response at -70 mV holding potential and measured for 1 to 5 days in presence of Ach stimulation by voltage-clamp based electrophysiological method; assay type: cell-based, Oocyte; procedure, shortened: as §1
Chain of Neuronal acetylcholine receptor; alpha3/beta2 (Rattus norvegicus, UniProt P04757+P12390) (P04757 whole entry): as the sequence (P04757 whole entry) above
Chain of Neuronal acetylcholine receptor; alpha3/beta2 (Rattus norvegicus, UniProt P04757+P12390) (P12390 whole entry): as the sequence (P12390 whole entry) above

[22] = target: Neuronal acetylcholine receptor; alpha3/beta4 (Rattus norvegicus, UniProt P04757+P12392); experiment: Inhibition of rat alpha3beta4 nAChR expressed in xenopus oocytes assessed as inhibition of Ach- induced response at -70 mV holding potential and measured for 1 to 5 days in presence of Ach stimulation by voltage-clamp based electrophysiological method; assay type: cell-based, Oocyte; procedure, shortened: as §1
Chain of Neuronal acetylcholine receptor; alpha3/beta4 (Rattus norvegicus, UniProt P04757+P12392) (P04757 whole entry): as the sequence (P04757 whole entry) above
Chain of Neuronal acetylcholine receptor; alpha3/beta4 (Rattus norvegicus, UniProt P04757+P12392) (P12392 whole entry): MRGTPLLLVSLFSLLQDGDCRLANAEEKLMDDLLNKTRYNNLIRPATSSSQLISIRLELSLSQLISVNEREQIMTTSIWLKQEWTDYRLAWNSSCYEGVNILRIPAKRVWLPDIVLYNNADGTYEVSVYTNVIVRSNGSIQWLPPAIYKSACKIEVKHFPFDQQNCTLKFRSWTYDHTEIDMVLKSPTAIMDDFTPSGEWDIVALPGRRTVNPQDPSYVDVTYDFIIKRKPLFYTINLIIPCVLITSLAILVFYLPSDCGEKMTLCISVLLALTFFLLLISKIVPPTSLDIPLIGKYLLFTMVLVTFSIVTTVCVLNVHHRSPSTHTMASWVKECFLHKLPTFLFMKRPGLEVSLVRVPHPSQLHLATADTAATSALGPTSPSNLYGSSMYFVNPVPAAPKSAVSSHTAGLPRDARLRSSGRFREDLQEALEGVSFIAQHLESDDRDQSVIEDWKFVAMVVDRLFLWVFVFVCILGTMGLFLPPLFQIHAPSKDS

SMILES: C[C@@H](O)[C@@H]1NC(=O)[C@H]2NC(=O)[C@H](NC(=O)CN)CSSC[C@H](NC(=O)[C@H](CCCNC(=N)N)NC(=O)[C@@H]3CCCN3C(=O)[C@H](CC(=O)O)NC1=O)C(=O)N[C@@H](CCCNC(=N)N)C(=O)N[C@@H](Cc1ccc(O)c(I)c1)C(=O)N[C@@H](CCCN)C(=O)N[C@H](C(=O)N[C@H](CC(=O)N[C@@H](CCCNC(N)=O)C(=O)O)Cc1ccc(O)cc1)CSSC2(C)C
- IC50 [1]: 260 pM

SMILES: C[C@@H](O)[C@@H]1NC(=O)[C@H]2NC(=O)[C@H](NC(=O)CN)CSSC[C@H](NC(=O)[C@H](CCCNC(=N)N)NC(=O)[C@@H]3CCCN3C(=O)[C@H](CC(=O)O)NC1=O)C(=O)N[C@@H](CCCNC(=N)N)C(=O)N[C@@H](Cc1ccc(O)c(I)c1)C(=O)N[C@@H](CCCN)C(=O)N[C@H](C(=O)N[C@H](CC(=O)N[C@@H](CCC(=O)O)C(=O)O)Cc1ccc(O)cc1)CSSC2(C)C
- IC50 [1]: 400 pM

SMILES: C[C@@H](O)[C@@H]1NC(=O)[C@@H]2CSSC[C@@H](C(=O)N[C@@H](Cc3ccc(O)cc3)C(=O)O)NC(=O)[C@H](CCC(N)=O)NC(=O)[C@H](Cc3ccc(O)c(I)c3)NC(=O)[C@H](CCCNC(=N)N)NC(=O)[C@H](CSSC[C@@H](NC(=O)CN)C(=O)N2)NC(=O)[C@H](CCCNC(N)=O)NC(=O)[C@@H]2CCCN2C(=O)[C@H](CC(=O)O)NC1=O
- IC50 [1]: 1400 pM

SMILES: C[C@@H](O)[C@@H]1NC(=O)[C@H]2NC(=O)[C@H](NC(=O)CN)CSSC[C@H](NC(=O)[C@H](CCCNC(=N)N)NC(=O)[C@@H]3CCCN3C(=O)[C@H](CC(=O)O)NC1=O)C(=O)N[C@@H](CCCNC(=N)N)C(=O)N[C@@H](Cc1ccc(O)c(I)c1)C(=O)N[C@@H](CCCN)C(=O)N[C@H](C(=O)N[C@H](CC(=O)N[C@@H](CCCNC(=N)N)C(=O)O)Cc1ccc(O)cc1)CSSC2(C)C
- IC50 [2]: > 10 µM
- IC50 [3]: > 10 µM
- IC50 [4]: > 10 µM
- IC50 [5]: > 10 µM
- IC50 [6]: > 10 µM
- Activity [7]: Active
- IC50 [8]: 0.00039 µM
- IC50 [9]: > 10 µM
- IC50 [10]: > 10 µM
- IC50 [11]: > 10 µM
- IC50 [12]: > 10 µM
- IC50 [13]: > 10 µM
- IC50 [14]: > 10 µM
- IC50 [15]: > 0.333 µM
- IC50 [16]: 0.115 µM
- IC50 [17]: > 10 µM
- IC50 [18]: > 10 µM
- IC50 [19]: > 10 µM
- IC50 [1]: 50 pM
- IC50 [20]: > 10 µM
- IC50 [21]: > 10 µM
- IC50 [22]: > 10 µM

SMILES: C[C@@H](O)[C@@H]1NC(=O)[C@H]2NC(=O)[C@H](NC(=O)CN)CSSC[C@H](NC(=O)[C@H](CCCNC(=N)N)NC(=O)[C@@H]3CCCN3C(=O)[C@H](CC(=O)O)NC1=O)C(=O)N[C@@H](CCCNC(=N)N)C(=O)N[C@@H](Cc1ccc(O)c(I)c1)C(=O)N[C@@H](CCCN)C(=O)N[C@H](C(=O)N[C@H](CC(=O)N[C@@H](CCCN)C(=O)O)Cc1ccc(O)cc1)CSSC2(C)C
- IC50 [1]: 340 pM
